Assay results reported in ChEMBL document CHEMBL4190373, “Tumor Targeting with Novel Pyridyl 6-Substituted Pyrrolo[2,3- d]Pyrimidine Antifolates via Cellular Uptake by Folate Receptor α and the Proton-Coupled Folate Transporter and Inhibition of De Novo Purine Nucleotide Biosynthesis” (J Med Chem, 2018).
Active and inactive are the calls of the source. No cut-off for these calls is given here.

Tests used:
KB [1] = assay: Antiproliferative activity against human KB cells expressing human RFC/FR-alpha/PCFT assessed as reduction in cell viability up to 1000 nM measured after 96 hrs in presence of thymidine by Cell-Titer Blue assay; format: functional, cell-based
[2] = target: Folate receptor beta (Homo sapiens) (UniProt P14207); assay: Displacement of [3H]folic acid from human FR-beta receptor expressed in Chinese hamster D4 cells measured after 15 mins; format: cell-based
KB [3] = assay: Antiproliferative activity against human KB cells expressing human RFC/FR-alpha/PCFT assessed as reduction in cell viability up to 1000 nM measured after 96 hrs in presence of adenosine by Cell-Titer Blue assay; format: functional, cell-based
[4] = Growth inhibition of Chinese hamster R2(VC) cells after 96 hrs celltiter-blue assay; settings: Cricetulus griseus
Summary of the method: (§1)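 CHO sublines expressing human PCFT (R2/PCFT4) or RFC (PC43-10), transporter-null R2, and empty-vector R2(VC). Continuous drug up to 1000 nM, up to 96 h, CellTiter-Blue fluorescence.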

KB [5] = assay: Antiproliferative activity against human KB cells expressing human RFC/FR-alpha/PCFT assessed as reduction in cell viability measured after 96 hrs in presence of folic acid by Cell-Titer Blue assay; format: functional, cell-based
[6] = Cytotoxicity in RFC-null Chinese hamster R2 cells assessed as reduction in cell viability measured after 96 hrs by Cell-Titer Blue assay; format: cell-based; settings: Cricetulus griseus, R2, 96 h; summary of the method: as §1
[7] = target: Folate receptor alpha (Homo sapiens) (UniProt P15328); assay: Displacement of [3H]folic acid from human FR-alpha receptor expressed in Chinese hamster RT16 cells measured after 15 mins; format: cell-based
Summary of the method: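 RT16 (FRα) or D4 (FRβ) CHO cells, ~5 x 10^6 per dish, stripped of bound folate with pH 3.5 acetate buffer. Then incubated in HEPES-buffered saline pH 7.4 with 50 nM [3H]folic acid ± unlabeled ligand 1-1000 nM. Bound label normalized to protein. […] Mean ± SE, 3 experiments.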

KB [8] = assay: Antiproliferative activity against human KB cells expressing human RFC/FR-alpha/PCFT assessed as reduction in cell viability measured after 96 hrs by Cell-Titer Blue assay; format: functional, cell-based
KB [9] = assay: Antiproliferative activity against human KB cells expressing human RFC/FR-alpha/PCFT assessed as reduction in cell viability up to 1000 nM measured after 96 hrs in presence of AICA by Cell-Titer Blue assay; format: functional, cell-based
IGROV-1 [10] = assay: Antiproliferative activity against human IGROV1 cells expressing human FR-alpha/PCFT assessed as reduction in cell viability measured after 96 hrs in presence of folic acid by Cell-Titer Blue assay; format: functional, cell-based; settings: IGROV-1, 96 h
Summary of the method: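 IGROV1 growth inhibition in folate-free RPMI 1640 with 10% dialyzed FBS, 2 nM leucovorin and 2 mM L-glutamine, with 200 nM folic acid added to block FR-mediated uptake. Drug present continuously up to 1000 nM for up to 96 h. Readout by CellTiter-Blue fluorescence.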

[11] = target: T1, Proton-coupled folate transporter (Homo sapiens) (UniProt Q96NT5); assay: Inhibition of [3H]MTX uptake at human PCFT expressed in Chinese hamster R2/PCFT4 cells at 1 uM at pH 5.5 by scintillation counting method relative to control; format: cell-based
T1 sequence (whole entry): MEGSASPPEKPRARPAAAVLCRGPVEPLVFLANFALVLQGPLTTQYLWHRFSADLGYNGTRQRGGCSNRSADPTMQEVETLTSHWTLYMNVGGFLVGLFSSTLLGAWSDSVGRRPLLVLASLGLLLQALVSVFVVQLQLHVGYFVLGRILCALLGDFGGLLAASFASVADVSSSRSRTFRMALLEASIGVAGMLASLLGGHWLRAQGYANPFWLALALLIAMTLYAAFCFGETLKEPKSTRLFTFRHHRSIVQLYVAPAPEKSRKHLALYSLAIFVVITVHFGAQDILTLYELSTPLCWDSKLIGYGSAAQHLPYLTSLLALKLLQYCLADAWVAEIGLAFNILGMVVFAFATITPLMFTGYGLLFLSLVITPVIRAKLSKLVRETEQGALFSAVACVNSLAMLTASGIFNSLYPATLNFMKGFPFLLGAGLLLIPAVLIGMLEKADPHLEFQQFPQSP
Summary of the method: (§2)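 Buffers: MES-buffered saline pH 5.5 or HEPES-buffered saline pH 6.8, with 1 or 10 µM inhibitor. Quenched with ice-cold DPBS, counted by scintillation, normalized to protein and untreated controls. Mean ± SE, 3 experiments.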

[12] = target: T1, Proton-coupled folate transporter (Homo sapiens); assay: Inhibition of [3H]MTX uptake at human PCFT expressed in Chinese hamster R2/PCFT4 cells at 10 uM at pH 5.5 by scintillation counting method relative to control; format: cell-based; summary of the method: as §2
[13] = target: T1, Proton-coupled folate transporter (Homo sapiens); settings: 1 uM
[14] = target: T1, Proton-coupled folate transporter (Homo sapiens); assay: Inhibition of [3H]MTX uptake at human PCFT expressed in Chinese hamster R2/PCFT4 cells at 10 uM at pH 6.8 by scintillation counting method relative to control; format: cell-based; summary of the method: as §2
Mus musculus [15] = assay: Toxicity in folate-deficient diet fed ICR SCID mouse assessed as body weight loss at 150 mg/kg, iv administered every 2 days for 8 times starting on day 3 measured twice per week; format: organism-based; settings: in vivo, 48 h
Summary of the method: (§3)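 Female SCID mice, 10 weeks, ~20 g. Fed folate-deficient or folate-replete diet from 14 days before bilateral s.c. IGROV1 tumor fragments (30-60 mg, trocar). […] Weighed daily, tumors measured twice weekly. Growth delay = T-C days to 1000 mg, median.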

IGROV-1 [16] = assay: Antitumor activity against human IGROV1 cells xenografted in folate-deficient diet fed ICR SCID mouse assessed as tumor growth delay time at 150 mg/kg, iv administered every 2 days for 8 times starting on day 3 measured twice per week; format: functional; summary of the method: as §3
IGROV-1 [17] = assay: Antiproliferative activity against human IGROV1 cells expressing human FR-alpha/PCFT assessed as reduction in cell viability measured after 96 hrs by Cell-Titer Blue assay; format: functional, cell-based; settings: IGROV-1, 96 h
[18] = target: T2, Proton-coupled folate transporter (Homo sapiens, UniProt Q96NT5); assay: Inhibition of [3H]MTX uptake at human PCFT expressed in Chinese hamster R2/PCFT4 cells at pH 5.5 measured after 2 mins by Dixon plot analysis; format: cell-based
T2 sequence (Q96NT5 whole entry): T1 sequence (whole entry)

IGROV-1 [19] = assay: Antitumor activity against human IGROV1 cells xenografted in folate-deficient diet fed ICR SCID mouse assessed as tumor growth inhibition at 150 mg/kg, iv administered every 2 days for 8 times starting on day 3 measured twice per week up to 49 days; format: functional, organism-based; summary of the method: as §3
IGROV-1 [20] = assay: Antitumor activity against human IGROV1 cells xenografted in high folate diet fed ICR SCID mouse assessed as tumor growth inhibition at 150 mg/kg, iv administered every 2 days for 8 times starting on day 3 measured twice per week; format: functional, organism-based; summary of the method: as §3
Mus musculus [21] = assay: Toxicity in folate-deficient diet fed ICR SCID mouse assessed as body weight loss at […], iv administered every 4 days for 4 times starting on day 3 measured twice per week; settings: in vivo
IGROV-1 [22] = assay: Antitumor activity against human IGROV1 cells xenografted in folate-deficient diet ICR SCID mouse assessed as tumor growth delay time at […], iv administered every 4 days for 4 times starting on day 3 measured twice per week
[23] = target: T1, Proton-coupled folate transporter (Homo sapiens); assay: Inhibition of [3H]MTX uptake at human PCFT expressed in Chinese hamster R2/PCFT4 cells at 1 to 10 uM at pH 5.5 to 6.8 by scintillation counting method; format: cell-based; summary of the method: as §2
[24] = target: T3, Trifunctional purine biosynthetic protein adenosine-3 (Homo sapiens, UniProt P22102); assay: Inhibition of GARFTase in human KB cells assessed as decrease in [14C]formyl GAR accumulation preincubated for 30 mins followed by [14C]glycine addition measured after 15 hrs in presence of azaserine by ion-exchange chromatographic assay; format: cell-based
T3 sequence (P22102 whole entry): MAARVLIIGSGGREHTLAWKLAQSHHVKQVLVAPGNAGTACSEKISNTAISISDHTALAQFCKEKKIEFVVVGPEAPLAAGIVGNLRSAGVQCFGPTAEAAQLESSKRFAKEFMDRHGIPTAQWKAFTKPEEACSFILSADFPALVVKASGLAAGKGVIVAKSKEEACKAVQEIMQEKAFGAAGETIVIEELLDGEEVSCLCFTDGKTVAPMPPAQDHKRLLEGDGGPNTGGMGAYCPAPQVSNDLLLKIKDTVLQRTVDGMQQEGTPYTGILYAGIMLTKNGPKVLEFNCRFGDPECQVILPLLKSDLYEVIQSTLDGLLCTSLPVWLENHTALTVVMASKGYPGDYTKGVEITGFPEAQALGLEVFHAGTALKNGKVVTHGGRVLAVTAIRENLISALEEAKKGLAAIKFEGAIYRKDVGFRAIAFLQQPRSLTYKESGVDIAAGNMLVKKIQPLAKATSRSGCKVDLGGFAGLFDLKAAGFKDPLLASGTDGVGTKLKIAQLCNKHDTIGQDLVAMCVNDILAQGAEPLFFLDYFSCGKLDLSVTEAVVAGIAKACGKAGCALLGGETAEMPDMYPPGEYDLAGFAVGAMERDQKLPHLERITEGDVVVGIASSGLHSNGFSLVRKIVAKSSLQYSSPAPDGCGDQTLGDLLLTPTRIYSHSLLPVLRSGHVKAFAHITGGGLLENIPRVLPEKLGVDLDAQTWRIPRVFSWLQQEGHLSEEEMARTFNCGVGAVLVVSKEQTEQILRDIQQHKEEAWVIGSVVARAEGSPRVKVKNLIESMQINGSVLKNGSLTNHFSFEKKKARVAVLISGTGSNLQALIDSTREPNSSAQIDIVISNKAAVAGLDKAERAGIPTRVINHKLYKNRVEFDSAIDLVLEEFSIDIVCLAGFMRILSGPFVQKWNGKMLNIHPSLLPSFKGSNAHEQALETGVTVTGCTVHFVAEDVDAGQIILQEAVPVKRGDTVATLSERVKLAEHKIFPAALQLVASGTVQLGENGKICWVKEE

Sequence of Folate receptor alpha (Homo sapiens) (P15328 25-234 limits assumed): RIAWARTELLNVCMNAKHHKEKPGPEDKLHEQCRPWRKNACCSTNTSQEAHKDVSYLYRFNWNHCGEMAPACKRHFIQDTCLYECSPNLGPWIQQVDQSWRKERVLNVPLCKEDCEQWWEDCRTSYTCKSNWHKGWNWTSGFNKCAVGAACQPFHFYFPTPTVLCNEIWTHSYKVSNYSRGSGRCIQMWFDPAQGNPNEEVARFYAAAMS
Sequence of Folate receptor beta (Homo sapiens) (P14207 17-230 limits assumed): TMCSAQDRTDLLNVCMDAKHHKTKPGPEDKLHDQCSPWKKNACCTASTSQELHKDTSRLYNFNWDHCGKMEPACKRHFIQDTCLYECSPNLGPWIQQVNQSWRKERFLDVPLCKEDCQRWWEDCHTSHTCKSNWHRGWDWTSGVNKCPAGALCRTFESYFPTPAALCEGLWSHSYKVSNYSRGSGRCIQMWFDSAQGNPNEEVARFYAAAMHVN

## Nc1nc2[nH]c(CCCCc3cccc(C(=O)N[C@@H](CCC(=O)O)C(=O)O)n3)cc2c(=O)[nH]1
KB [1]
  Activity: Active
[2]
  inhibition: inactive
KB [3]
  Activity: inactive
[4]
  IC50: > 1 µM
KB [5]
  IC50: > 1 µM
[6]
  IC50: > 1 µM
[7]
  inhibition: inactive
KB [8]
  IC50: 0.667 µM
KB [9]
  Activity: inactive

## Nc1nc2[nH]c(CCC#Cc3ccc(C(=O)N[C@@H](CCC(=O)O)C(=O)O)cn3)cc2c(=O)[nH]1
[4]
  IC50: > 1 µM
KB [5]
  IC50: > 1 µM
[6]
  IC50: > 1 µM
KB [8]
  IC50: > 1 µM

## Nc1nc2[nH]c(CCCCc3ccc(C(=O)N[C@@H](CCC(=O)O)C(=O)O)cc3)cc2c(=O)[nH]1
[4]
  IC50: > 1 µM
KB [5]
  IC50: > 1 µM
[6]
  IC50: > 1 µM
IGROV-1 [10]
  IC50: > 1 µM
[7]
  inhibition: Active
[11]
  inhibition: 50%
[12]
  inhibition: > 90%
[13]
  inhibition: 0%
[14]
  inhibition: 35%

## Nc1nc2[nH]c(CCCCc3ccc(C(=O)N[C@@H](CCC(=O)O)C(=O)O)nc3)cc2c(=O)[nH]1
Mus musculus [15]
  Activity: 5%
KB [1]
  Activity: Active
IGROV-1 [16]
  Time: 45 days
KB [3]
  Activity: inactive
[4]
  IC50: > 1 µM
KB [5]
  IC50: 0.368 µM
IGROV-1 [17]
  IC50: 0.00068 µM
[6]
  IC50: > 1 µM
[18]
  Ki: 0.332 µM
IGROV-1 [10]
  IC50: 0.846 µM
[11]
  inhibition: 70%
IGROV-1 [19]
  TGI: Active
IGROV-1 [20]
  TGI: inactive
[12]
  inhibition: > 90%
[13]
  inhibition: 10%
[14]
  inhibition: 40%
KB [8]
  IC50: 0.00037 µM
KB [9]
  Activity: inactive

## C#CCC(Cc1cnc2nc(N)nc(N)c2n1)c1ccc(C(=O)N[C@@H](CCC(=O)O)C(=O)O)cc1 (mixture of isomers) [PRALATREXATE]
[4]
  IC50: > 1 µM
[6]
  IC50: 0.819 µM

## Nc1nc2[nH]c(CCC#Cc3ccc(C(=O)N[C@@H](CCC(=O)O)C(=O)O)nc3)cc2c(=O)[nH]1
[4]
  IC50: > 1 µM
KB [5]
  IC50: > 1 µM
[6]
  IC50: > 1 µM
KB [8]
  IC50: > 1 µM

## Nc1nc2[nH]c(CCC#Cc3cccc(C(=O)N[C@@H](CCC(=O)O)C(=O)O)n3)cc2c(=O)[nH]1
[4]
  IC50: > 1 µM
KB [5]
  IC50: > 1 µM
[6]
  IC50: > 1 µM
KB [8]
  IC50: > 1 µM

## Nc1nc2[nH]cc(CCc3ccc(C(=O)N[C@@H](CCC(=O)O)C(=O)O)cc3)c2c(=O)[nH]1 [PEMETREXED]
Mus musculus [21]
  Activity: 14%
[6]
  IC50: 0.849 µM
IGROV-1 [22]
  Time: 0 days
[11]
  inhibition: 85%
[13]
  inhibition: 40%
[14]
  inhibition: 75%

## CN(Cc1cnc2nc(N)nc(N)c2n1)c1ccc(C(=O)N[C@@H](CCC(=O)O)C(=O)O)cc1 [METHOTREXATE]
[4]
  IC50: > 1 µM

## CN(Cc1cnc2nc(N)nc(N)c2n1)c1ccc(C(=O)N[C@@H](CCCNC(=O)c2ccccc2C(=O)O)C(=O)O)cc1
[23]
  inhibition: inactive

## Nc1nc2[nH]c(CCCCc3ccc(C(=O)N[C@@H](CCC(=O)O)C(=O)O)cn3)cc2c(=O)[nH]1
KB [1]
  Activity: Active
[2]
  inhibition: Active
KB [3]
  Activity: inactive
[4]
  IC50: > 1 µM
KB [5]
  IC50: > 1 µM
[6]
  IC50: > 1 µM
[7]
  inhibition: Active
KB [8]
  IC50: 0.0174 µM
KB [9]
  Activity: inactive
[24]
  IC50: 0.0048 µM
